ATG4B inhibitor = blocks human ATG4B protease cleavage of LC3 substrate | Q9Y4P1 | ATG4B cleavage of LC3-PLA2, NBD-HPC fluorescence, 1 h | inhibition, % at 8.33 µM | actives 0.51% (n = 340,000) | AID 504462; in the data active = inhibition above about 40%
Target sequence (Q9Y4P1 whole entry, looked up): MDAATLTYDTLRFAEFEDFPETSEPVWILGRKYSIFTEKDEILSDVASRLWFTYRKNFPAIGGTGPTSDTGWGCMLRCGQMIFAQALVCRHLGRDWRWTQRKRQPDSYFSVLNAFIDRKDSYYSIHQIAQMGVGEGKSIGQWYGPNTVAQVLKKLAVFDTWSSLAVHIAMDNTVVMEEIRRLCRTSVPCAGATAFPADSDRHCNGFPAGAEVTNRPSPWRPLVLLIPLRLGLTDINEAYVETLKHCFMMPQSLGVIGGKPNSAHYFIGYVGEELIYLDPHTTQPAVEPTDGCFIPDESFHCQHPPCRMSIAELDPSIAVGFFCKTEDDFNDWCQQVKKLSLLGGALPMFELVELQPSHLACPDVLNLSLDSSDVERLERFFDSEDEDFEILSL
MC4R antagonist = blocks human MC4R cAMP signaling. MC4R-expressing cells, MTII-stimulated cAMP, LANCE TR-FRET. inhibition, % at 6.5 µM. actives 0.48% (n = 360,000). AID 540295;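 active = inhibition above its plate's cutoff, the mean of tested wells on that plate plus 3 SD, cut at about 29% in these data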;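 note: 0% = Melanotan II alone and 100% = Melanotan II plus saturating MCL0020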
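Assay system: U2OS-MC4R stable cell line; Also added: Melanotan II; Technique: Eu-cAMP/anti-cAMP TR-FRET, emission 671 nm; Times: 30-min compound, 1-h challenge, 1-h detection, room temperature.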
MPTP block = inhibitors of mitochondrial permeability transition pore; actives 1.4% (n = 360,000); isolated mouse mitochondria, Ca2+ swelling absorbance, 30 min; inhibition, % at 10 µM;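 active = inhibition of 50% or more, scaled per plate between neutral and stimulator controls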;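 note: 0% = DMSO wells given calcium and 100% = 1 mM EGTA wells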
SMARCA2 act = SMARCA2 function activation, primary screen. MG213 cells, MMTV-luciferase reporter, dexamethasone, overnight. activation, % at 9.1 µM. actives 1% (n = 370,000). AID 652017; in the data active = activation above about 7.8%;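 note: 0% = vehicle wells and 100% = reference activator wells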
MC4R barr agon = agonists of human melanocortin 4 receptor (MC4R) beta-arrestin; U2OS MC4R beta-arrestin complementation, luminescence; percent of melanotan II response, DMSO zero; activation, % at 8.9 µM; actives 0.98% (n = 360,000); P32245;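 active = activation above a per-plate cutoff, the mean activation of sample wells on that plate plus 3 SD, cut at about 8% in these data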
SMARCA2 conf = SMARCA2 activation, confirmation screen. MG213 cells, MMTV-luciferase with dexamethasone, luminescence, overnight; MG213 cells expressing E1A, Rb sequestered; DMSO wells 0%, reference activator 100%. AID 652260. shares compounds with SMARCA2 act. activation, % at 9.1 µM. actives 30% (n = 3,500);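 active = activation above its plate's cutoff, the mean activation of tested wells plus 3 SD, cut at about 7.9% in these data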
VP16 Luc act = counter-screen for SMARCA2 activators: GAL4-VP16 luciferase reporter activation | shares compounds with SMARCA2 act | HEK293 GAL4-VP16 pG5luc reporter, luciferase luminescence; scaled: DMSO wells 0%, SAHA wells 100% | activation, % at 9.1 µM | actives 41% (n = 3,500);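 active = activation above the solvent-only control well mean plus 3 SD, averaged across control plates, cut at about 5.2% in these data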
* = called active by the depositor; nt = not tested or not shown. The list is not random: actives were taken first. Their share in the collection is about 4.1%.

SMILES	ATG4B inhibitor	MC4R antagonist	MPTP block	SMARCA2 act	MC4R barr agon	SMARCA2 conf	VP16 Luc act
Cc1ccn(-c2ccc(NC(=O)c3cccs3)cc2)n1	-7	12	-1	8.0*	0	9.0*	7.9*
COc1ccc(-c2cnc3c(NC=O)cc(-c4cccc(NS(C)(=O)=O)c4)cn23)cc1OC	nt	-44	0	36*	-1	36*	7.8*
COc1ccc(C2Nc3ccccc3C(=O)N2c2ccc(C)cc2)cc1Cn1cc([N+](=O)[O-])cn1 (stereo unspecified)	5	-3	0	9.8*	-2	2	7.4*
CN(CCCNC(=O)CCCOc1cc(=O)n(C)c2ccccc12)Cc1ccccc1	-6	14	0	9.6*	0	2	3
COC(=O)C[C@@H]1CC[C@H]2[C@H](COc3ccc(NC(=O)Nc4cccc(C#N)c4)cc3C(=O)N2C)O1	nt	nt	nt	-3	nt	nt	nt
CC(=O)c1ccc(Sc2nnnn2-c2ccccc2)c([N+](=O)[O-])c1	-4	9	-3	8.6*	-2	8	2
Cc1nn(Cc2ccc([N+](=O)[O-])cc2)c(=O)n1N(C)c1ncc(C(F)(F)F)cc1Cl	-13	0	-4	1	-1	nt	nt
O=C(CSc1ccncc1)Nc1ccc2ccccc2c1	-11	1	0	3	-1	nt	nt
O=C(Nc1ccc2nc3n(c(=O)c2c1)CCCCC3)c1ccccn1	2	7	0	8.2*	-1	3	10*
CCOC(=O)N1CCN(C(=O)C[C@H]2C[C@@]3(C(=O)OC)C(=C[C@H](COCc4ccccc4)O[C@@H]3C)N(Cc3ccc4c(c3)OCO4)C2=O)CC1	nt	nt	nt	-1	nt	nt	nt
Cc1ccc(S(=O)(=O)N2CCOCC2)cc1C(=O)OCC(=O)NC1CC1	2	5	1	9.3*	0	-4	0
O=C(Nc1ccc(NC(=O)c2ccccc2F)cc1)c1cccs1	2	-4	-1	8.8*	-2	5	7.7*
CC(C)(C)c1ccc(S(=O)(=O)N2CCCC(C(=O)NCc3cccs3)C2)cc1 (stereo unspecified)	nt	nt	nt	-2	nt	nt	nt
O=C(O)c1cn(C2CCCCC2)c2ccccc2c1=O	4	-2	2	17*	-2	-1	0
O=C(NC1CCC1)c1ccc(C#Cc2cccc(F)c2)nc1	nt	nt	nt	4	nt	nt	nt
CCCC(=O)OC[C@H]1CN(C2CCCC2)S(=O)(=O)c2c(Oc3ccc(F)cc3OC)cccc2O1	nt	nt	nt	0	nt	nt	nt
O=C(c1ccco1)N1CCN(c2nc(C3CC3)nc3c2nnn3Cc2ccccc2Cl)CC1	14	0	0	-1	-2	nt	nt
CC[C@@]1(c2cccc(Cl)c2)C(=O)N(C(=O)OC(C)C)N1C(=O)OC(C)C	nt	nt	nt	-2	nt	nt	nt
CC(=O)c1sc(NC(=O)CCS(=O)(=O)c2ccccc2)nc1C	-5	9	0	11*	1	7.8*	0
OCCOCCNc1ncnc2c1cnn2-c1ccc(Cl)cc1	-8	2	2	6	-1	nt	nt
COC(=O)[C@]12C[C@H](CC(=O)N3CCOCC3)C(=O)N(CCC3=CCCCC3)C1=C[C@H](C1CCCC1)O[C@@H]2C	nt	nt	nt	-1	nt	nt	nt
COc1ccc(NS(=O)(=O)c2ccc(NC(=S)NC(=O)c3cccnc3)cc2)nn1	5	-4	-2	0	-2	nt	nt
N#Cc1nc(-c2ccc(OCc3ccccc3)cc2)oc1NCc1cccnc1	-6	-3	1	-1	2	nt	nt
CCOC(=O)CSc1n[nH]c(-c2ccco2)n1	-6	2	1	9.4*	1	-5	2
COc1ccc(C(C(=O)N(C)C2CCCC2)N(Cc2ccc(F)cc2)C(=O)c2cc(C)[nH]n2)cc1OC (stereo unspecified)	nt	nt	nt	11*	nt	4	0
COc1ccc(-c2cc(=O)c3cc(OC)ccc3o2)cc1	-3	9	0	9.8*	-1	6	7.0*
CCOc1ccc2nc(NC(=O)c3ccco3)sc2c1	2	24	-1	1	0	nt	nt
COc1ccc(-c2cc(NC=O)c3ncc(-c4ccc(OC)c(OC)c4)n3c2)c(OC)c1	nt	-64	-1	11*	4	17*	11*
CC(=O)N1CCc2cc(S(=O)(=O)NC3CCN(C(=O)OCc4ccccc4)CC3)ccc21	nt	nt	nt	-8	nt	nt	nt
